Measurements from ChEMBL document CHEMBL3286252, “Synthesis, biological evaluation and structure-activity relationship of new GABA uptake inhibitors, derivatives of 4-aminobutanamides” (Eur J Med Chem, 2014).

Legend:
Mus musculus [1] = assay: Antinociceptive activity in albino Swiss (CD-1) mouse assessed as latency time to pain reaction at 30 mg/kg, ip by hot plate test (reference value: 13.9 +/- 1.2 secs); type: functional; settings: route intraperitoneal
Mus musculus [2] = assay: Toxicity in albino Swiss (CD-1) mouse assessed as decrease in locomotor activity at 30 mg/kg, ip after 60 mins; type: organism-based; set-up: dose 30 mg/kg, route intraperitoneal; settings: in vivo, 1 h
Summary of the method: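 Mice were pretreated i.p. with 30 mg/kg or vehicle (1% Tween 80) 60 min before testing. Each was placed alone in an IR-beam activity cage (40×40×31 cm) in a sound-attenuated room. Beam interruptions were counted over 30 min in five 6-min intervals. Analysis: repeated-measures ANOVA with Bonferroni.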

[3] = Retardation factor of the compound using 25%NH3/MeOH/DCM/PE at ratio of 45:225:600:90 as solvent system by thin layer chromatography; type: physicochemical
GABA transporter 2 = molecular target: T1, GABA transporter 2 (Mus musculus, UniProt P31651); assay: Inhibition of mouse GAT2 expressed in HEK293 cells assessed as decrease in [3H]GABA uptake; type: cell-based
T1 sequence (P31651 whole entry): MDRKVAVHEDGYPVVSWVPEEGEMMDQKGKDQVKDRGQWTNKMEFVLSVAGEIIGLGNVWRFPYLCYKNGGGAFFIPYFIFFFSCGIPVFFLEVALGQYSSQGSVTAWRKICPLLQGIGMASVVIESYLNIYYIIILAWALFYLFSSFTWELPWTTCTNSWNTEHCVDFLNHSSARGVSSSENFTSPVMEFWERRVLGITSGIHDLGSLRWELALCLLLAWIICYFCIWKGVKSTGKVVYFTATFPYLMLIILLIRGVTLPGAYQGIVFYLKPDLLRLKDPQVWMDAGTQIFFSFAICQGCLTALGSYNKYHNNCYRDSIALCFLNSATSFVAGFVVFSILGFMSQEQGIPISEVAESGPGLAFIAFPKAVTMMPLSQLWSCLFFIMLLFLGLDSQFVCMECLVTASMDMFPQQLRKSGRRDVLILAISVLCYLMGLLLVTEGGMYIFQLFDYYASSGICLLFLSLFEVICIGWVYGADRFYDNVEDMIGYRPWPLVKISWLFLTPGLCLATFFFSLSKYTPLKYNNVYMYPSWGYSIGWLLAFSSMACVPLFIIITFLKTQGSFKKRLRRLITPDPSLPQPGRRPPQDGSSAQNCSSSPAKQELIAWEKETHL

Mus musculus [4] = assay: Antidepressant-like activity in albino Swiss (CD-1) mouse assessed as reduction in immobility time at 30 mg/kg, ip by forced swim test; type: functional; settings: route intraperitoneal
Summary of the method: (§1)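 Compound or vehicle was given i.p. 60 min before the test. Each mouse was placed for 6 min in a glass cylinder (25 cm high, 10 cm diameter) holding 10 cm of water at 23–25 C. Immobility, meaning passive floating, was timed over the final 4 min. 7–8 mice per group; ANOVA with Dunnett's test.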

[5] = molecular target: Sodium- and chloride-dependent GABA transporter 1 (Mus musculus) (UniProt P31648); assay: Displacement of NO711 from mouse GAT1 expressed in HEK293 cells assessed as NO711 binding at 100 uM by LC-MS/MS analysis; type: cell-based
[6] = molecular target: Sodium- and chloride-dependent GABA transporter 1 (Mus musculus, UniProt P31648); assay: Inhibition of mouse GAT1 expressed in HEK293 cells assessed as decrease in [3H]GABA uptake; type: cell-based
Mus musculus [7] = assay: Antidepressant-like activity in albino Swiss (CD-1) mouse assessed as reduction in immobility time at 15 mg/kg, ip by forced swim test; type: functional; settings: route intraperitoneal; summary of the method: as §1
Mus musculus [8] = assay: Anticonvulsant activity against pentylenetetrazole-induced seizure in albino Swiss (CD-1) mouse assessed as decrease in seizure episodes at 30 mg/kg, ip administered 60 mins prior to PTZ challenge; type: functional; settings: route intraperitoneal
Summary of the method: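 Male CD-1 mice (18–22 g) given compound or vehicle i.p. 60 min before PTZ 100 mg/kg s.c. Each mouse was then caged alone and watched for 30 min for clonic seizures, meaning whole-body clonus lasting >3 s with loss of righting reflex. Recorded: latency to first clonus, number of seizure episodes, and deaths within 30 min. Analysis: ANOVA/Dunnett or t-test; mortality by Fisher's exact test; 7–10 mice per group.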

GABA transporter 4 = molecular target: T2, GABA transporter 4 (Mus musculus, UniProt P31650); assay: Inhibition of mouse GAT4 expressed in HEK293 cells assessed as decrease in [3H]GABA uptake; type: cell-based
T2 sequence (P31650 whole entry): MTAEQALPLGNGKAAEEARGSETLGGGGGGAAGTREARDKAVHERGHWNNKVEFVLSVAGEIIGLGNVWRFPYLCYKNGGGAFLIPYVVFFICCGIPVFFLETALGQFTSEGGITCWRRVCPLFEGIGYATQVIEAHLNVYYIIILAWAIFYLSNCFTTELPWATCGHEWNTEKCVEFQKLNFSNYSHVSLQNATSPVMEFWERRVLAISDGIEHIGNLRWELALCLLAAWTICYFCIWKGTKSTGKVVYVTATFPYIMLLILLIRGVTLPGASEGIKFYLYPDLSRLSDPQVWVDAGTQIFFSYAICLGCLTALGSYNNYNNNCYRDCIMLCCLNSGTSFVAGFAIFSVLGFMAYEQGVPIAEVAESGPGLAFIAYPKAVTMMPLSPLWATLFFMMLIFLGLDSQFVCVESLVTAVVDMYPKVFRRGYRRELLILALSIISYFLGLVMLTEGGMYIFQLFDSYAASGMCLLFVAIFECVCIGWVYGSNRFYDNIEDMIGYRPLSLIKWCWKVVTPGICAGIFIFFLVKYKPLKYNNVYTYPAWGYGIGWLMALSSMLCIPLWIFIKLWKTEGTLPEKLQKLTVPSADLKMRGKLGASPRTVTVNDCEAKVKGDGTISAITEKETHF

GABA transporter 3 = molecular target: T3, GABA transporter 3 (Mus musculus, UniProt P31649); assay: Inhibition of mouse GAT3 expressed in HEK293 cells assessed as decrease in [3H]GABA uptake; type: cell-based
T3 sequence (P31649 whole entry): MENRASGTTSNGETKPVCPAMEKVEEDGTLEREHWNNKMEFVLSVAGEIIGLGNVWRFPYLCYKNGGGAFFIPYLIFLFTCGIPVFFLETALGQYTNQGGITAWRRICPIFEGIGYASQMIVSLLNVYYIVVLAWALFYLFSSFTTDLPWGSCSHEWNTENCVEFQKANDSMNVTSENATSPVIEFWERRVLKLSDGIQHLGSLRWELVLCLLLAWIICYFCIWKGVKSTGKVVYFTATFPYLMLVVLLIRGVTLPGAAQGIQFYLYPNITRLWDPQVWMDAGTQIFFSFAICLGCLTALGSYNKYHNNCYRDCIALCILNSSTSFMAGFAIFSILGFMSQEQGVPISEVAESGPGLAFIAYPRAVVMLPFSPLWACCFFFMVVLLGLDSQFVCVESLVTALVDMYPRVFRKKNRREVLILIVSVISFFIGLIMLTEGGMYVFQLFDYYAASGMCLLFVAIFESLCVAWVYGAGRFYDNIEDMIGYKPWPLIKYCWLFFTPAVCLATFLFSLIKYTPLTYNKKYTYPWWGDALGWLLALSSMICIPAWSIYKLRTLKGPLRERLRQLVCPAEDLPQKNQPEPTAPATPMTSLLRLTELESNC

SMILES | Time (Mus musculus [1]) [s] | Activity (Mus musculus [2]) | Rf [3] | IC50 (GABA transporter 2) [µM] | inhibition in vivo at 30 mg/kg (Mus musculus [4]) [%] | Activity [5] [%] | IC50 [6] [µM] | inhibition in vivo at 15 mg/kg (Mus musculus [7]) [%] | inhibition in vivo at 30 mg/kg (Mus musculus [8]) [%] | IC50 (GABA transporter 4) [µM] | IC50 (GABA transporter 3) [µM]
NCCC(C(=O)NCc1ccccc1Cl)N1CCN(C(c2ccccc2)c2ccccc2)CC1 (configuration not stated) | 18.8 | Non-toxic | 0.18 | 21.9 | 38.5 | 55 | 20.9 | 26 | 37 | 15.1 | 10.5
NCCC(C(=O)NCc1ccc(Cl)cc1)N1CCN(C(c2ccccc2)c2ccccc2)CC1 (configuration not stated) | 27.5 | Toxic | 0.14 | 20.9 | 28.9 | 53 | 25.7 | 3.8 | 83 | 12 | 10.7
